Active and inactive are the calls of the source.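 Rule for the calls, unless noted: active = visually confirmed hit in the image check and inhibition above 20%; inconclusive = visually confirmed hit but inhibition not above 20%; inactive = no visual hit in the image check.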

Data on 14 compounds can be found in PubChem BioAssay.

A short description of assay [1]: inhibitors of TNFa-induced NFkB p65 translocation, primary screen, imaging, HUVEC, MLSMR starter and 10KST1 sets (AID 438;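 active = inhibition above 20% together with a positive visual image hit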;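 note: compound added about 3h40 before a 20 min TNFalpha stimulation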;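 for inhibition: signal is the nuclear over cytoplasmic p65 intensity ratio per well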). The note with it: HUVEC TNFa-induced p65 nuclear translocation; cell count: measured here: nuclei count (cytotoxicity indicator), at 2.08 µM; inhibition: at 2 µM, stronger effect = higher value, 0% TNFa-plus-vehicle, 100% no-TNFa wells.
The nature of assay [2]: inhibitors of mutant huntingtin aggregation, primary screen, imaging, exon1htt(103Q)mCFP cells, high-content imaging (AID 483;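 active = visual image review flags a hit and inhibition of aggregation exceeds 20%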;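 note: compound exposure lasted 3 days before fixation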;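 for nuclei count: percent of the per-plate median nuclei count of sample wells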). The note with it: exon1htt(103Q)mCFP cell line, aggregate imaging, at 2 µM; inhibition of aggregation: stronger effect = higher value; nuclei count: measured here: cell count, toxicity.
Assay [3] is described as follows: inhibitors of E-selectin induction by TNFa, primary screen, imaging, HUVEC, immunofluorescence, MLSMR starter and 10KST1 sets (AID 487).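 For inhibition: signal is fraction of cell area covered by stained E-selectin grains.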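 For nuclei count: 100% = median nuclei count of all wells on the same plate.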 As to conditions: HUVEC TNFalpha-induced E-selectin immunofluorescence imaging, at 2 µM; inhibition: stronger effect = higher value; nuclei count: measured here: cell number, toxicity.
The target in assay [4] is Voltage-gated potassium channel subunit beta-2 (Rattus norvegicus) (UniProt P62483). The experiment in a line: KvBeta enzyme negative modulators, primary screen, biochemical, NADPH fluorescence (AID 622;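 active = fluorescence slope higher than the sample average by over 3 SD, cut at about -0.22 in these data, passing the limit was not always enough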;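 note: slope of raw intensity against log time taken from 70 to 1610 s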). The note with it: recombinant KvBeta, 4-cyanobenzaldehyde reduction, at 10 µM, stronger effect = higher value.
Voltage-gated potassium channel subunit beta-2 (Rattus norvegicus), sequence (P62483 whole entry, looked up): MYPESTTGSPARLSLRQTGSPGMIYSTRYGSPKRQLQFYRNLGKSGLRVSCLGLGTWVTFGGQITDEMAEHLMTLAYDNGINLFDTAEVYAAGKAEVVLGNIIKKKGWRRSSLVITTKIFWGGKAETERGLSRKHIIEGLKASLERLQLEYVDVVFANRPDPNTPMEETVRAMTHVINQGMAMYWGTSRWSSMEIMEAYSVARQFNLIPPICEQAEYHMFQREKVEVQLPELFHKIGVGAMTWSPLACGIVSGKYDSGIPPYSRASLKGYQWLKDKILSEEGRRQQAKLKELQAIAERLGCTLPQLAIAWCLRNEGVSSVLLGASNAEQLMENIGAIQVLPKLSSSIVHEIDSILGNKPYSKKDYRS
Assay [5] shares this target. The experiment in a line: KvBeta positive modulators, primary screen, biochemical, NADPH fluorescence (AID 623;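 active = NADPH fluorescence slope more negative than the mean of all samples by about 3 SD, 99.7% confidence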;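 note: fluorescence intensity change per second fitted from 20 to 320 s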). The note with it: Recombinant KvBeta, NADPH fluorescence decrease slope, 10 min; at 10 µM; stronger effect = lower value.
Assay [6] addresses Muscarinic acetylcholine receptor M4 (Homo sapiens) (UniProt P08173). The experiment in a line: compounds altering M4/GIRK thallium flux, either direction, primary screen, M4 allosteric agonist project, cell-based, HEK293 M4/GIRK, BTC-AM (AID 625;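 active = fluorescence slope after compound addition differing from the mean of all tested samples at 99.7% confidence, mostly higher but some lower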;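 note: thallium influx through GIRK channels coupled to M4 in HEK293 cells with BTC-AM dye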). The note with it: at 10 µM, actives lie on both sides. An outline of the steps:
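Material: M4/GIRK1/GIRK2 stable HEK293 cell line. Medium: pH 7.3 thallium assay buffer. Dosing: single compound concentration, 10 µM final. Schedule: 1 h dye loading, 2 min kinetic read. Measured by: kinetic fluorescence with BTC-AM dye. Read-out: post-addition slope, 15–24 s, of baseline-normalized fluorescence. Benchmarks: carbachol and DMSO controls.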

Assay [7] in a line: inhibitors of Sendai virus-induced IRF3 signaling, primary screen, TLR/RLR signaling modifier project, cell-based, Sendai virus stimulus, luciferase, 10K MLSCN set (AID 602276;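 active = inhibition at or above 50% at 10 µM; inactive = inhibition below 50%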;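 note: firefly luciferase from ISG56 promoter only with Renilla not read in this screen; 0% = Sendai virus plus DMSO and 100% = medium plus DMSO without virus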). As to conditions: HEK293 RL24 IRF3 luciferase reporter, at 10 µM, stronger effect = higher value.
Assay [8] can be described thus: inhibitors of poly I:C-induced TLR3 signaling, primary screen, cell-based, poly I:C stimulus, luciferase, 10K MLSCN set (AID 602277;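 active = inhibition of the reporter signal at or above 50%; inactive = inhibition below 50%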). The note with it: HEK293-TLR3 RL24 IRF3 luciferase reporter, at 10 µM, stronger effect = higher value.

Muscarinic acetylcholine receptor M4 (Homo sapiens), sequence (P08173 whole entry, looked up): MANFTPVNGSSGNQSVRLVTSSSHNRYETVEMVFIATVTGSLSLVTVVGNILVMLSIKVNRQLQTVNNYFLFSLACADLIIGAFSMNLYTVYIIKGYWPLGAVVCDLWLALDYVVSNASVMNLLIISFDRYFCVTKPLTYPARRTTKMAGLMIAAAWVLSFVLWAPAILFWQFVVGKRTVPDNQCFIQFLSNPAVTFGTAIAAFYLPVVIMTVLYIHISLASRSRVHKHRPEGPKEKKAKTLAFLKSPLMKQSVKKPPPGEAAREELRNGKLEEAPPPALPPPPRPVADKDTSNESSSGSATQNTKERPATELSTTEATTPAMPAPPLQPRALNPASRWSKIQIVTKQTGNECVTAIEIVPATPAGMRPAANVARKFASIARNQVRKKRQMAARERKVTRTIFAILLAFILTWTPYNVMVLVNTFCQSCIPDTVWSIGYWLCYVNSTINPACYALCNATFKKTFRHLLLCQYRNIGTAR

For `CSc1nnc2n(CCc3ccccc3)c(=O)c3c4c(sc3n12)CCCC4`, the cell count in assay [1] is 295. In addition, the inhibition was -21.3% (inactive) in assay [1], -22% (inactive) in assay [3], 7.14% (inactive) in assay [7] and -1.7% (inactive) in assay [8]. Further, the inhibition of aggregation in assay [2] was -2.1% (inactive). The nuclei count in assay [2] was 106%; in assay [3], 112%. The fluorescence slope is -0.476 (inactive) in assay [4] and 0.00521 (inactive) in assay [6]. In assay [5], the NADPH fluorescence slope was -2.9e-05 (inactive).
With `CCCCOc1ccc(-c2nnn(CC(=O)NCc3ccco3)n2)cc1`, the cell count in assay [1] is 457. The inhibition in assay [1] was 3.9% (inactive); in assay [3] it was -62% (inactive); in assay [7], 30.6% (inactive); in assay [8], -15.6% (inactive). Besides, the inhibition of aggregation in assay [2] was -61.8% (inactive). In addition, the nuclei count was 18.8% in assay [2] and 104% in assay [3]. In addition, the fluorescence slope in assay [4] is -0.523 (inactive); in assay [6] it was 0.00448 (inactive). Also, the NADPH fluorescence slope in assay [5] is -0.000212 (inactive).
With `CCOC(=O)c1ccccc1NC(=O)CSc1nc2c(c(=O)n(C)c(=O)n2C)n1C`, in assay [1], the cell count is 718. Besides, the inhibition is -6.2% (inactive) in assay [1], 12.3% (inactive) in assay [3], 18.4% (inactive) in assay [7] and 25% (inactive) in assay [8]. Further, the inhibition of aggregation in assay [2] is -10.4% (inactive). The nuclei count turned out to be 107% in assay [2] and 102% in assay [3]. Further, the fluorescence slope in assay [4] is -0.444 (inactive); in assay [6], 0.00588 (inactive). Further, the NADPH fluorescence slope in assay [5] was 3e-05 (inactive).
With `COc1ccc(NC(=O)CCNC(=O)Cn2ccc3ccccc3c2=O)c(OC)c1`, in assay [1], the cell count is 707. In addition, the inhibition in assay [1] was -8.4% (inactive); in assay [3], -39.3% (inactive); in assay [7], 14.4% (inactive); in assay [8], 15.6% (inactive). Also, the inhibition of aggregation in assay [2] was 22.3% (inactive). Also, the values for the nuclei count in assay [2] and in assay [3] were 101% and 115%, respectively. The fluorescence slope in assay [4] was -0.331 (inactive); in assay [6] it was 0.00839 (inactive). For the same compound, in assay [5], the NADPH fluorescence slope is -5.9e-05 (inactive).
Turning to `COc1cccc(-c2noc(CCC(=O)NC3CCCCC3)n2)c1`, the cell count in assay [1] was 433. Moreover, the inhibition in assay [1] is -12.7% (inactive); in assay [3], -39.4% (inactive); in assay [7] it was 11% (inactive); in assay [8], 15.2% (inactive). Besides, the inhibition of aggregation in assay [2] is -6.8% (inactive). In addition, the nuclei count in assay [2] was 112%; in assay [3] it was 108%. For the same compound, the fluorescence slope in assay [4] was -0.461 (inactive); in assay [6], 0.00539 (inactive). For the same compound, the NADPH fluorescence slope in assay [5] is -4.1e-05 (inactive).
For the compound `CC(NC(=O)c1ccccc1NC(=O)c1ccco1)C(=O)O` (centres undefined), the cell count in assay [1] was determined as 438. Besides, the inhibition in assay [1] is 0.9% (inactive); in assay [3] it was -67.5% (inactive); in assay [7], 23.6% (inactive); in assay [8], 20% (inactive). In assay [2], the inhibition of aggregation is -9.6% (inactive). Moreover, the nuclei count in assay [2] is 100%; in assay [3], 121%. For the same compound, the fluorescence slope is -0.551 (inactive) in assay [4] and 0.006 (inactive) in assay [6]. Also, the NADPH fluorescence slope in assay [5] is -5.5e-05 (inactive).
Regarding `Cc1ccccc1C(=O)N1CCC(C(=O)Nc2ccc(S(=O)(=O)N3CCCC3)cc2)CC1`, the cell count in assay [1] was found to be 186. Further, the inhibition in assay [1] is 6.1% (inactive); in assay [3], 12.2% (inactive); in assay [7] it was 8.84% (inactive); in assay [8] it was 16.9% (inactive). Further, in assay [2], the inhibition of aggregation was -11% (inactive). Besides, the nuclei count in assay [2] worked out at 105%; in assay [3], 97.5%. Further, the fluorescence slope in assay [4] was -0.566 (inactive); in assay [6], 0.0067 (inactive). For the same compound, the NADPH fluorescence slope in assay [5] was -3.8e-05 (inactive).
Turning to `CCCS(=O)(=O)N1CCCC(C(=O)N2CCC(Cc3ccccc3)CC2)C1` (centres undefined), the cell count in assay [1] was determined as 662. Also, the inhibition in assay [1] was -11.9% (inactive); in assay [3], -82.7% (inactive); in assay [7], 11.3% (inactive); in assay [8], 12.1% (inactive). Besides, the inhibition of aggregation in assay [2] is 5% (inactive). For the same compound, the nuclei count in assay [2] is 105%; in assay [3], 106%. Besides, the fluorescence slope in assay [4] was -0.5 (inactive); in assay [6], 0.00325 (inactive). Moreover, the NADPH fluorescence slope in assay [5] was -0.000282 (inactive).
On to `CCOc1cc(C2C(C(=O)c3ccccc3)=C(C(=O)OC)Nc3nnnn32)ccc1O` (centres undefined), for which the cell count in assay [1] was determined as 351. The inhibition is -7.9% (inactive) in assay [1], -69.2% (inactive) in assay [3], 0.723% (inactive) in assay [7] and 11.1% (inactive) in assay [8]. The inhibition of aggregation in assay [2] is 0% (inactive). The nuclei count in assay [2] worked out at 110%; in assay [3] it was 157%. Moreover, the fluorescence slope in assay [4] was -0.52 (inactive); in assay [6], 0.00584 (inactive). Besides, the NADPH fluorescence slope in assay [5] is -3.5e-05 (inactive).
On to `CCn1c(=O)cc(SCC(=O)N2CCOCC2)c2ccccc21`, for which, in assay [1], the cell count worked out at 460. The inhibition was -1.2% (inactive) in assay [1], -69.7% (inactive) in assay [3], 75.8% (active) in assay [7] and 51.3% (active) in assay [8]. In assay [2], the inhibition of aggregation was 0.4% (inactive). The nuclei count in assay [2] came to 115%; in assay [3], 120%. Also, the results for the fluorescence slope in assay [4] and in assay [6] were -0.549 (inactive) and 0.00553 (inactive), respectively. In addition, in assay [5], the NADPH fluorescence slope is -2.4e-05 (inactive).
For `Cc1cccc(-n2c(N)c(C(=O)N3CCN(C)CC3)sc2=S)c1`, the cell count in assay [1] was found to be 786. Besides, the inhibition in assay [1] was 0.5% (inactive); in assay [3], -25.5% (inactive); in assay [7] it was -4.11% (inactive); in assay [8], 6.8% (inactive). In addition, the inhibition of aggregation in assay [2] is -24.6% (inactive). Besides, the nuclei count in assay [2] turned out to be 96.9%; in assay [3], 114%. Further, the fluorescence slope in assay [4] was -0.56 (inactive); in assay [6], 0.00592 (inactive). Moreover, the NADPH fluorescence slope in assay [5] is -2.7e-06 (inactive).
In the case of `CCOC(=O)c1sc(NC(=O)CSc2nc3c(cc2C#N)CCC3)c(C#N)c1C`, the cell count in assay [1] came out at 775. Also, the inhibition in assay [1] is -6.4% (inactive); in assay [3] it was -140% (inactive); in assay [7] it was 18.5% (inactive); in assay [8], 18.8% (inactive). In assay [2], the inhibition of aggregation is -2.5% (inactive). Also, the nuclei count was found to be 94.5% in assay [2] and 140% in assay [3]. Moreover, the fluorescence slope in assay [4] was -0.457 (inactive); in assay [6], 0.00501 (inactive). Moreover, the NADPH fluorescence slope in assay [5] was 2.2e-05 (inactive).
`COc1cccc(NC(=O)CN2CCN(c3ccccc3F)CC2)c1`: the cell count in assay [1] is 275. The inhibition was -7.3% (inactive) in assay [1], 11.9% (inactive) in assay [3], 17.2% (inactive) in assay [7] and 10.2% (inactive) in assay [8]. Moreover, the inhibition of aggregation in assay [2] is 19.4% (inactive). Moreover, the nuclei count in assay [2] came out at 90.1%; in assay [3] it was 86.8%. For the same compound, the fluorescence slope in assay [4] was -0.526 (inactive); in assay [6], 0.00586 (inactive). Also, the NADPH fluorescence slope in assay [5] is 0.000174 (inactive).
Regarding `CN(C)S(=O)(=O)c1ccc(C(=O)Nc2ccccc2C(=O)O)cc1`, the cell count in assay [1] stood at 487. Further, the inhibition in assay [1] was -8.9% (inactive); in assay [3] it was -1.2% (inactive); in assay [7], 2.15% (inactive); in assay [8], 46.7% (inactive). The inhibition of aggregation in assay [2] is 13.1% (inactive). Besides, the nuclei count was 83% in assay [2] and 78% in assay [3]. For the same compound, the figures for the fluorescence slope in assay [4] and in assay [6] were -0.52 (inactive) and 0.00545 (inactive), respectively. Further, in assay [5], the NADPH fluorescence slope was -3.3e-05 (inactive).
